Results on 28 molecules are retold here after ChEMBL document CHEMBL1125744, “Preparation, characterization, and anticancer activity of a series of cis-PtCl2 complexes linked to anthraquinone intercalators” (1991).

What all share (assay type): functional
Test [1] deals with P388. Put plainly: In vitro inhibition of P388 murine leukemia cell (S/ADR) growth. The settings on record: Mus musculus; for EC50: read-out: ED50 (the source's name). The essentials: (§1)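 P388 murine leukemia cells (S/ADR) or multidrug-resistant P388/ADR subline (R/ADR), kept exponential in suspension in RPMI 1640 + 10% heat-inactivated FCS, 10 μM 2-mercaptoethanol, penicillin/streptomycin; seeded 10⁵ cells/mL, exposed to graded concentrations for 4 days. Density counted daily by Coulter counter; growth rate from linear regression of log density vs time, expressed as % of control; ED50 read from dose-effect curves.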

Test [2] relates to P388. Put plainly: In vitro inhibition of P388 murine leukemia cell (R/ADR) growth. The settings on record: Mus musculus; for EC50: read-out: ED50 (the source's name). In short, it runs like this: as §1
Test [3] is filed under the species Mus musculus. Put plainly: Lethal dose against DBA/2 mice was determined.
A short description of test [4]: T/C ratio of the compound.
A short description of test [5]: T/C ratio with the optimal dose mg/Kg in parenthesis.

With `O=C1c2ccccc2C(=O)c2c(NCCCNCCNCCO)cccc21`, the figures for the EC50 in test [1] and in test [2] were 20 µM and above 10 µM, respectively.
For `NCCNCCOCCOc1cccc2c1C(=O)c1ccccc1C2=O`, in that order: 0.2 µM and above 60 µM.
Consider `NCCCOc1cccc2c1C(=O)c1ccccc1C2=O`, for which the values for the EC50 in test [1] and in test [2] were 10 µM and above 10 µM, respectively.
`NCCCCCCCCCCCCNc1cccc2c1C(=O)c1ccccc1C2=O`: the figures for the EC50 in test [1] and in test [2] were 60 µM and 20 µM, respectively.
What is called LD50 is the dose at which mortality reaches 50%. Read a low LD50 as greater toxicity. `NCCNCCCCCCNc1cccc2c1C(=O)c1ccccc1C2=O`: the results for the EC50 in test [1] and in test [2] were 4.5 µM and 8 µM, respectively. Further, the LD50 in test [3] came out at 200 mg/kg.
As for `NCCNCCCNc1cccc2c1C(=O)c1ccccc1C2=O`, the EC50 is 4.5 µM in test [1] and 8 µM in test [2].
The like results for `NCCCNc1cccc2c1C(=O)c1ccccc1C2=O` were, in that order, 20 µM and 45 µM.
Turning to `NCCCCNc1cccc2c1C(=O)c1ccccc1C2=O`, the EC50 turned out to be 40 µM in test [1] and 50 µM in test [2]. The molecule also displayed a median lethal dose (LD50) in test [3] of 200 mg/kg.
Regarding `NCCNCCCOc1cccc2c1C(=O)c1ccccc1C2=O`, the EC50 worked out at 6 µM in test [1] and 60 µM in test [2].
Regarding `NCCCCCCNc1cccc2c1C(=O)c1ccccc1C2=O`, the EC50 in test [1] and in test [2] was 45 µM throughout. The LD50 in test [3] was found to be 133 mg/kg.
Regarding `NCCNCCNc1cccc2c1C(=O)c1ccccc1C2=O`, the values for the EC50 in test [1] and in test [2] were 4.5 µM and 8 µM, respectively.
CISPLATIN: the ED50 in test [1] is 0.19 µM; in test [2], 1.4 µM. The T/C in test [4] turned out to be 134. Also, in test [3], the median lethal dose (LD50) turned out to be 6.6 mg/kg.
For Pt(en)Cl2, the ED50 in test [1] was 6 µM; in test [2], 20 µM.
“[[2-[[2-(Anthraquinon-1-ylamino)ethyl]amino]ethyl]-amine-N,N']dichloroplatinum”: the T/C in test [5] worked out at 126. The ED50 in test [1] was 0.2 µM; in test [2], above 60 µM. In addition, in test [3], the LD50 is above 28 mg/kg.
As for “[[2-[[2-(Anthraquinon-1-ylamino)ethyl]amino]ethyl]-amine-N,N']diiodoplatinum”, the ED50 in test [1] worked out at 4.5 µM; in test [2] it was 12 µM.
The like results for “[[2-[[3-(Anthraquinon-1-ylamino)propyl]amino]ethyl](2-hydroxyethyl)-amine-N,N']dichloroplatinum” were, in that order, above 30 µM and above 60 µM.
Turning to “[[2-[[3-(Anthraquinon-1-ylamino)propyl]amino]ethyl]-amine-N,N']dichloroplatinum”, the T/C in test [5] turned out to be 130. The ED50 in test [1] is 0.45 µM; in test [2], above 60 µM. The LD50 in test [3] is above 28 mg/kg.
For “[[2-[[3-(Anthraquinon-1-yloxy)propyl]amino]ethyl]-amine-N,N']dichloroplatinum”, in that order: 120, 0.45 µM, 12 µM and above 28 mg/kg.
Regarding “[[2-[[6-(Anthraquinon-1-ylamino)hexyl]amino]ethyl]-amine-N,N']dichloroplatinum”, the figures for the ED50 in test [1] and in test [2] were 45 µM and above 60 µM, respectively.
Take “cis-Bis[[3-(anthraquinon-1-ylamino)butyl]amide]dichloroplatinum”: the ED50 was 8 µM in test [1] and above 60 µM in test [2].
The like results for “cis-Bis[[3-(anthraquinon-1-ylamino)butyl]amide]diiodoplatinum” were, in that order, 40 µM and above 60 µM.
For the molecule “cis-Bis[[3-(anthraquinon-1-ylamino)dodecyl]amide]dichloroplatinum”, the ED50 in test [1] was 60 µM; in test [2], above 60 µM.
The like results for “cis-Bis[[3-(anthraquinon-1-ylamino)dodecyl]amide]diiodoplatinum” were, in that order, 60 µM and above 60 µM.
For “cis-Bis[[3-(anthraquinon-1-ylamino)hexyl]amide]dichloroplatinum”, in that order: above 60 µM and above 60 µM.
For “cis-Bis[[3-(anthraquinon-1-ylamino)hexyl]amide]diiodoplatinum”, in that order: above 60 µM and above 60 µM.
For “cis-Bis[[3-(anthraquinon-1-ylamino)propyl]amide]diiodoplatinum”, the ED50 in test [1] is 40 µM; in test [2] it was above 60 µM.
Turning to “cis-Bis[[3-(anthraquinon-1-yloxy)propyl]amide]dichloroplatinum”, the ED50 in test [1] and in test [2] was above 10 µM in each case.
With “cis-Bis[[3-(anthraquinon-1-yloxy)propyl]amide]diiodoplatinum”, the ED50 in test [1] and in test [2] was above 10 µM in each case.
